ChEMBL document CHEMBL3808334, “Synthesis and in vitro evaluation of novel triazine analogues as anticancer agents and their interaction studies with bovine serum albumin” (Eur J Med Chem, 2016)

Assays:
Format in all cases: functional
ACHN = test: Growth inhibition of human ACHN cells assessed as cell growth at 10^-4 M incubated for 48 hrs by sulforhodamine B assay; details: read-out: Activity
Method in brief: (§1)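 Five-dose assay: five concentrations from 10-fold or ½-log serial dilutions. Cells are plated at 5,000–40,000 per well according to doubling time, grown 24 h, then exposed 48 h at 37 °C, 5% CO₂. Fixed with cold 50% TCA (final addition) for 60 min at 4 °C and stained with 0.4% SRB in 1% acetic acid. Bound dye is solubilized in 10 mM Tris base and read at 515 nm. GI₅₀ is where [(Ti−Tz)/(C−Tz)]×100 = 50, with a time-zero plate as Tz.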

[1] = Growth inhibition of human Caki1 cells assessed as cell growth at 10^-4 M incubated for 48 hrs by sulforhodamine B assay; details: CAKI-1, 48 h, read-out: Activity
Method in brief: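 Cells seeded at 5,000–40,000/well according to doubling time and preincubated 24 h at 37 °C, 5% CO2. Time-zero plates were TCA-fixed. DMSO concentrate was diluted in medium with 50 µg/ml gentamicin to give five concentrations (10-fold or ½ log steps), then exposed 48 h. Cells were TCA-fixed, stained with 0.4% SRB and read at 515 nm. Percent growth was taken against time-zero and control; GI50, TGI and LC50 derived.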

A549 = test: Growth inhibition of human A549/ATCC cells incubated for 48 hrs by sulforhodamine B assay; details: A549, 48 h; method in brief: as §1
NCI-H23 = test: Growth inhibition of human NCI-H23 cells incubated for 48 hrs by sulforhodamine B assay; details: NCI-H23, 48 h
Method in brief: (§2)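 Cells were plated at 5,000–40,000 per well according to doubling time and preincubated 24 h at 37 °C in 5% CO2; time-zero plates were then TCA-fixed. Five concentrations (10-fold or ½-log dilutions, DMSO stock) were incubated 48 h. Cells were TCA-fixed, stained with 0.4% SRB and read at 515 nm. GI50 was taken where [(Ti−Tz)/(C−Tz)]×100 = 50.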

[2] = Growth inhibition of human RXF393 cells incubated for 48 hrs by sulforhodamine B assay; details: RXF 393, 48 h; method in brief: as §2
SN12C = test: Growth inhibition of human SN12C cells incubated for 48 hrs by sulforhodamine B assay; details: for CC50: read-out: pLC50 (the source's name) (converted); method in brief: as §2
[3] = Growth inhibition of human OVCAR3 cells assessed as cell growth at 10^-8 M incubated for 48 hrs by sulforhodamine B assay; details: OVCAR-3, 48 h, read-out: Activity
CCRF-CEM = test: Growth inhibition of human CCRF-CEM cells assessed as cell growth at 10^-7 M incubated for 48 hrs by sulforhodamine B assay; details: read-out: Activity
Method in brief: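 Leukemia line in the five-dose format: five concentrations from 10-fold or ½-log serial dilutions. Plated at 5,000–40,000 cells per well, preincubated 24 h, then compound added for 48 h at 37 °C, 5% CO₂. Sulforhodamine B absorbance read at 515 nm. Growth is computed against time-zero (Tz) and control (C) readings; GI₅₀ is where [(Ti−Tz)/(C−Tz)]×100 = 50.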

SK-MEL-2 = test: Growth inhibition of human SK-MEL-2 cells assessed as cell growth at 10^-7 M incubated for 48 hrs by sulforhodamine B assay; details: SK-MEL-2, 48 h, read-out: Activity
NCI/ADR-RES = test: Growth inhibition of human NCI/ADR-RES cells assessed as cell growth at 10 uM incubated for 48 hrs by sulforhodamine B assay; details: read-out: Activity
HT-29 [4] = test: Growth inhibition of human HT-29 cells assessed as cell growth at 10^-6 M incubated for 48 hrs by sulforhodamine B assay; details: HT-29, 48 h, read-out: Activity
NCI-H226 = test: Growth inhibition of human NCI-H226 cells assessed as cell growth at 10^-8 M incubated for 48 hrs by sulforhodamine B assay; details: NCI-H226, 48 h, read-out: Activity
NCI-H322M [5] = test: Growth inhibition of human NCI-H322M cells assessed as cell growth at 10^-8 M incubated for 48 hrs by sulforhodamine B assay; details: read-out: Activity
[6] = Growth inhibition of human SNB75 cells assessed as cell growth at 10^-6 M incubated for 48 hrs by sulforhodamine B assay; details: SNB-75, 48 h, read-out: Activity
[7] = Growth inhibition of human LOXIMVI cells assessed as cell growth at 10^-6 M incubated for 48 hrs by sulforhodamine B assay; details: LOX IMVI, read-out: Activity
Malme-3M = test: Growth inhibition of human MALME-3M cells assessed as cell growth at 10^-6 M incubated for 48 hrs by sulforhodamine B assay; details: read-out: Activity
M14 = test: Growth inhibition of human M14 cells assessed as cell growth at 10^-6 M incubated for 48 hrs by sulforhodamine B assay; details: M14, 48 h, read-out: Activity
[8] = Growth inhibition of human OVCAR3 cells assessed as cell growth at 10^-6 M incubated for 48 hrs by sulforhodamine B assay; details: OVCAR-3, 48 h, read-out: Activity
[9] = Growth inhibition of human PC3 cells assessed as cell growth at 10^-6 M incubated for 48 hrs by sulforhodamine B assay; details: PC-3, 48 h, read-out: Activity
MCF7 = test: Growth inhibition of human MCF7 cells assessed as cell growth at 10^-6 M incubated for 48 hrs by sulforhodamine B assay; details: MCF7, 48 h, read-out: Activity
NCI-H322M [10] = test: Growth inhibition of human NCI-H322M cells assessed as cell growth at 10^-5 M incubated for 48 hrs by sulforhodamine B assay; details: read-out: Activity
HT-29 [11] = test: Growth inhibition of human HT-29 cells assessed as cell growth at 10^-5 M incubated for 48 hrs by sulforhodamine B assay; details: HT-29, 48 h, read-out: Activity
[12] = Growth inhibition of human SF268 cells assessed as cell growth at 10 uM incubated for 48 hrs by sulforhodamine B assay; details: SF-268, 48 h, read-out: Activity
[13] = read-out: LC50 (the source's name)
[14] = read-out: pLC50 (the source's name) (converted)

Fc1ccc(-c2nc(Nc3ccc(-c4nc5ccccc5[nH]4)cc3)nc(N3CCOCC3)n2)cc1
growth at 100 µM (ACHN): 3% | growth at 100 µM [1]: -29% | GI50 (A549; read-out: GI50): 3.24 µM | CC50 (A549; [13]): > 100 µM | TGI (A549; read-out: TGI): > 100 µM | GI50 (A549; read-out: pGI50 (converted)): 3.24 µM | CC50 (A549; [14]): > 100 µM | TGI (A549; read-out: pTGI (converted)): > 100 µM | GI50 (NCI-H23; read-out: GI50): 2.57 µM | CC50 (NCI-H23; [13]): > 100 µM | TGI (NCI-H23; read-out: TGI): 9.9 µM | GI50 (NCI-H23; read-out: pGI50 (converted)): 2.57 µM | CC50 (NCI-H23; [14]): > 100 µM | TGI (NCI-H23; read-out: pTGI (converted)): 10 µM | GI50 ([2]; read-out: GI50): 0.459 µM | CC50 [2, 13]: > 100 µM | TGI ([2]; read-out: TGI): 2.51 µM | GI50 ([2]; read-out: pGI50 (converted)): 0.457 µM | CC50 [2, 14]: > 100 µM | TGI ([2]; read-out: pTGI (converted)): 2.51 µM | LC50 (50% lethal concentration) (SN12C): > 100 µM | GI50 (SN12C; read-out: GI50): 3.19 µM | TGI (SN12C; read-out: TGI): 23 µM | GI50 (SN12C; read-out: pGI50 (converted)): 3.16 µM | CC50 (SN12C): > 100 µM | TGI (SN12C; read-out: pTGI (converted)): 22.9 µM | growth at 0.01 µM [3]: 102% | growth at 0.1 µM (CCRF-CEM): 104% | growth at 0.1 µM (SK-MEL-2): 101% | growth at 10 µM (NCI/ADR-RES): 34.2% | growth at 1 µM (HT-29 [4]): 96% | growth at 0.01 µM (NCI-H226): 100% | growth at 0.01 µM (NCI-H322M [5]): 101% | growth at 1 µM [6]: 67% | growth at 1 µM [7]: 91% | growth at 1 µM (Malme-3M): 104% | growth at 1 µM (M14): 95% | growth at 1 µM [8]: 89% | growth at 1 µM [9]: 93% | growth at 1 µM (MCF7): 85% | growth at 10 µM (NCI-H322M [10]): 16% | growth at 10 µM (HT-29 [11]): -35% | growth at 10 µM [12]: 34.1%

Clc1ccc(-c2nc(Nc3ccc(-c4nc5ccccc5[nH]4)cc3)nc(N3CCOCC3)n2)cc1
growth at 100 µM (ACHN): -30% | growth at 100 µM [1]: -68% | GI50 (A549; read-out: GI50): 0.666 µM | CC50 (A549; [13]): 5.54 µM | TGI (A549; read-out: TGI): 2.13 µM | GI50 (A549; read-out: pGI50 (converted)): 0.661 µM | CC50 (A549; [14]): 5.5 µM | TGI (A549; read-out: pTGI (converted)): 2.14 µM | GI50 (NCI-H23; read-out: GI50): 1.7 µM | TGI (NCI-H23; read-out: TGI): 3.66 µM | GI50 (NCI-H23; read-out: pGI50 (converted)): 1.7 µM | TGI (NCI-H23; read-out: pTGI (converted)): 3.63 µM | GI50 ([2]; read-out: GI50): 0.222 µM | TGI ([2]; read-out: TGI): 0.45 µM | GI50 ([2]; read-out: pGI50 (converted)): 0.224 µM | TGI ([2]; read-out: pTGI (converted)): 0.447 µM | GI50 (SN12C; read-out: GI50): 0.851 µM | TGI (SN12C; read-out: TGI): 2.39 µM | GI50 (SN12C; read-out: pGI50 (converted)): 0.851 µM | TGI (SN12C; read-out: pTGI (converted)): 2.4 µM | growth at 0.01 µM [3]: 99% | growth at 0.1 µM (CCRF-CEM): 99% | growth at 0.1 µM (SK-MEL-2): 92% | growth at 10 µM (NCI/ADR-RES): -87.5% | growth at 1 µM (HT-29 [4]): -39% | growth at 0.01 µM (NCI-H226): 101% | growth at 0.01 µM (NCI-H322M [5]): 96% | growth at 1 µM [6]: 95% | growth at 1 µM [7]: -64% | growth at 1 µM (Malme-3M): 111% | growth at 1 µM (M14): 18% | growth at 1 µM [8]: 15% | growth at 1 µM [9]: 13% | growth at 1 µM (MCF7): -39% | growth at 10 µM (NCI-H322M [10]): -80% | growth at 10 µM (HT-29 [11]): -74% | growth at 10 µM [12]: -82.7%

c1ccc2[nH]c(-c3ccc(Nc4nc(N5CCCCC5)nc(N5CCOCC5)n4)cc3)nc2c1
growth at 100 µM (ACHN): 1% | growth at 100 µM [1]: -32% | GI50 (A549; read-out: GI50): 3.27 µM | CC50 (A549; [13]): > 100 µM | TGI (A549; read-out: TGI): 13.2 µM | GI50 (A549; read-out: pGI50 (converted)): 3.24 µM | CC50 (A549; [14]): > 100 µM | TGI (A549; read-out: pTGI (converted)): 13.2 µM | GI50 (NCI-H23; read-out: GI50): 3.05 µM | CC50 (NCI-H23; [13]): > 100 µM | TGI (NCI-H23; read-out: TGI): 15.7 µM | GI50 (NCI-H23; read-out: pGI50 (converted)): 3.02 µM | CC50 (NCI-H23; [14]): > 100 µM | TGI (NCI-H23; read-out: pTGI (converted)): 15.8 µM | GI50 ([2]; read-out: GI50): 0.808 µM | CC50 [2, 13]: > 100 µM | TGI ([2]; read-out: TGI): 3.28 µM | GI50 ([2]; read-out: pGI50 (converted)): 0.813 µM | CC50 [2, 14]: > 100 µM | TGI ([2]; read-out: pTGI (converted)): 3.31 µM | LC50 (50% lethal concentration) (SN12C): > 100 µM | GI50 (SN12C; read-out: GI50): 5.4 µM | TGI (SN12C; read-out: TGI): 53.2 µM | GI50 (SN12C; read-out: pGI50 (converted)): 5.37 µM | CC50 (SN12C): > 100 µM | TGI (SN12C; read-out: pTGI (converted)): 53.7 µM | growth at 0.01 µM [3]: 103% | growth at 0.1 µM (CCRF-CEM): 96% | growth at 0.1 µM (SK-MEL-2): 102% | growth at 10 µM (NCI/ADR-RES): 45.6% | growth at 1 µM (HT-29 [4]): 104% | growth at 0.01 µM (NCI-H226): 84% | growth at 0.01 µM (NCI-H322M [5]): 90% | growth at 1 µM [6]: 69% | growth at 1 µM [7]: 89% | growth at 1 µM (Malme-3M): 98% | growth at 1 µM (M14): 93% | growth at 1 µM [8]: 96% | growth at 1 µM [9]: 101% | growth at 1 µM (MCF7): 87% | growth at 10 µM (NCI-H322M [10]): 29% | growth at 10 µM (HT-29 [11]): -36% | growth at 10 µM [12]: 33.8%
